Laboratory results from ChEMBL document CHEMBL5370575, “Probing the Cytotoxic Signaling Induced by Eupenifeldin in Ovarian Cancer Models” (J Nat Prod, 2023).
The source made the active and inactive calls.

Assays:
OVCAR-8 [1] = assay: Cytotoxicity against human OVCAR-8 cells assessed as inhibition of cell growth for 72 hrs by CellTiter-Blue cell viability assay; assay type: functional, cell-based
In short: (§1)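 5000 cells seeded in triplicate, attached overnight, then exposed for 72 h to serial concentrations in DMSO vehicle (0.05%). Viability was read by fluorometric CellTiter-Blue. IC50 in nM comes from dose–response curves relative to DMSO control. Media: OVCAR3 in RPMI1640, OVCAR5/OVCAR8 in DMEM, hFT33 in DMEM-Ham's F12 50/50, all with 10% FBS. Data are mean ± SEM, three biological replicates.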

OVCAR-3 [2] = assay: Induction of ferroptosis in human OVCAR-3 cells at 0.001 to 10 uM in presence of ferrostatin-1 by CellTiterGlo assay; assay type: functional, cell-based; details: dose 0.001-10 µM
OVCAR-5 [3] = assay: Induction of apoptosis in human OVCAR-5 cells assessed as decrease in caspase-3/7 activity at 50 nM incubated for 48 hrs in presence of by ZVAD-FMK fluorescent reporter assay
[4] = Toxicity in immunodeficient NCr nu/nu mouse xenografted with human OVCAR-3 cells assessed as change in body weight at 0.5 mg/kg, ip administrated once per day for 4 days measured measured on day 7 relative to control; assay type: organism-based; details: in vivo, 168 h, time 7 day
In short: (§2)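 Female immunodeficient NCr nu/nu mice, 6–8 weeks old, carried cells sealed in polyvinylidene fluoride hollow fibers implanted intraperitoneally on day 0. Dosing was i.p. once daily on days 3–6 in 2% DMSO:48% PEG300:50% H2O, diluted with H2O. Body weight was followed over the study, and fibers were retrieved on day 7.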

OVCAR-3 [5] = assay: Induction of apoptosis in human OVCAR-3 cells assessed as increase in caspase-3/7 activity at 50 nM incubated for 48 hrs by fluorescent reporter assay
OVCAR-3 [6] = assay: Induction of ferroptosis in human OVCAR-3 cells at 0.1 to 10 uM in the presence of ferrostatin-1 by CellTiterGlo assay; assay type: functional, cell-based; details: dose 0.1-10 µM
In short: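 OVCAR3 in 384-well plates (1000 cells/well), given 100 nM to 10 μM together with 2 μM ferrostatin-1, in triplicate; viability measured by CellTiter-Glo.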

OVCAR-3 [7] = assay: Induction of apoptosis in human OVCAR-3 cells assessed as increase in cleaved PARP expression level at >=10 nM incubated for 72 hrs by Western blotting analysis
OVCAR-5 [8] = assay: Cytotoxicity against human OVCAR-5 cells assessed as inhibition of cell growth for 72 hrs by CellTiter-Blue cell viability assay; assay type: functional, cell-based; details: OVCAR-5, 72 h; in short: as §1
OVCAR-3 [9] = assay: Induction of apoptosis in human OVCAR-3 cells assessed as increase in apoptotic cells at 25 nM incubated for 48 hrs by Annexin V-FITC/propidium iodide staining based analysis; assay type: functional, cell-based
In short: (§3)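 OVCAR5/OVCAR8 seeded at 175 000 and OVCAR3 at 190 000 cells per 60 mm dish, attached overnight, treated 48 h (10, 25 or 50 nM). Media and cells collected, PBS-washed, stained with annexin V-FITC/propidium iodide and read on a cell counter with gating per kit. Three biological replicates, mean ± SEM, Dunnett's test.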

OVCAR-5 [10] = assay: Inhibition of cell migration in human OVCAR-5 cells assessed as decrease in wound closure at 10 to 25 nM incubated for 48 hrs by wound healing assay; assay type: functional, cell-based; details: dose 10-25 nM
In short: (§4)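 Confluent monolayers scratched once, washed with PBS, then treated with 10 or 25 nM (paclitaxel 10 nM control) for 48 h. Scratch area imaged at 4× at 0 and 48 h, measured and normalised to vehicle. One-way ANOVA with Dunnett's test.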

OVCAR-3 [11] = assay: Induction of apoptosis in human OVCAR-3 cells assessed as increase in necrotic cells at 25 nM incubated for 48 hrs by Annexin V-FITC/propidium iodide staining based analysis; assay type: functional, cell-based; in short: as §3
OVCAR-3 [12] = assay: Anti-ferroptotic activity against human OVCAR-3 cells assessed as decrease in lipid peroxidation at 50 nM incubated for 24 hrs in presence of ferrostatin-1 by C11-BODIPY staining based flow cytometric analysis; assay type: functional, cell-based
In short: (§5)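 Cells treated 24 h with 50 nM, with or without 2 μM ferrostatin-1; lipid peroxidation read as C11-BODIPY fluorescence in the green channel by flow cytometry.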

HeLa [13] = assay: Induction of autophagic flux in human HeLa cells harbouring mCherry-eGFP-LC3 assessed as increase in number of autolysosomes at 10 nM incubated for 24 hrs by Hoechst 33342 and DAPI staining based analysis; assay type: functional, cell-based
In short: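 HeLa stably expressing mCherry-eGFP-LC3, 384-well plates, treated 24 h, fixed 12 min in 4% formaldehyde, nuclei stained, imaged at 10× under FITC and Texas Red filters; autolysosomes/autophagosomes quantified by high-content analysis and normalised to DMSO; chloroquine as control. Three biological replicates in duplicate.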

OVCAR-3 (Homo sapiens) [14] = assay: Anti-ferroptotic activity against human OVCAR-3 cells assessed as decrease in lipid peroxidation at 50 nM incubated for 24 hrs by C11-BODIPY staining based flow cytometric analysis
[15] = Toxicity in immunodeficient NCr nu/nu mouse xenografted with human OVCAR-8 cells assessed as change in body weight at 0.5 mg/kg, ip administrated once per day for 4 days measured measured on day 7 relative to control; assay type: organism-based; details: in vivo, 168 h, time 7 day; in short: as §2
OVCAR-8 [16] = assay: Induction of apoptosis in human OVCAR-8 cells assessed as increase in necrotic cells at 25 nM incubated for 48 hrs by Annexin V-FITC/propidium iodide staining based analysis; assay type: functional, cell-based; in short: as §3
OVCAR-8 [17] = assay: Induction of apoptosis in human OVCAR-8 cells assessed as increase in apoptotic cells at 25 nM incubated for 48 hrs by Annexin V-FITC/propidium iodide staining based analysis; assay type: functional, cell-based; in short: as §3
[18] = Cytotoxicity against human FT33 cells assessed as inhibition of cell growth for 72 hrs by CellTiter-Blue cell viability assay; assay type: toxicity, cell-based; in short: as §1
OVCAR-8 [19] = assay: Induction of autophagy in human OVCAR-8 cells assessed as reduction in cell viability at 25 nM incubated for 72 hrs in the presence of 1 nM bafilomycin by CellTiter-Blue Cell Viability assay; assay type: functional, cell-based
In short: (§6)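 5000 cells/well attached overnight, then treated 72 h with 25 nM alone or with bafilomycin A1 (5 nM; OVCAR8 also at 1 nM); bafilomycin alone as control. Viability by CellTiter-Blue fluorescence, normalised to vehicle. One-way ANOVA with Tukey's test.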

OVCAR-3 [20] = assay: Anti-ferroptotic activity against human OVCAR-3 cells assessed as decrease in lipid peroxidation at 50 nM incubated for 24 hrs by C11-BODIPY staining based flow cytometric analysis; assay type: functional, cell-based; in short: as §5
OVCAR-3 [21] = assay: Induction of apoptosis in human OVCAR-3 cells assessed as decrease in caspase-3/7 activity at 50 nM incubated for 48 hrs in presence of by ZVAD-FMK fluorescent reporter assay
OVCAR-8 [22] = assay: Antitumor activity against human OVCAR-8 cells xenografted in immunodeficient NCr nu/nu mouse assessed as reduction in cell survival at 0.5 mg/kg, ip administrated once per day for 4 days measured on day 7 by MTT assay; assay type: functional, organism-based; details: time 7.0 day
In short: (§7)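 Female immunodeficient NCr nu/nu mice (6–8 weeks) carried intraperitoneal polyvinylidene fluoride hollow fibres holding OVCAR3 and OVCAR8 cells (day 0). Dosed ip once daily on days 3–6 in 2% DMSO/48% PEG300/50% H₂O diluted with H₂O. Fibres retrieved on day 7; cell viability by modified MTT assay. One-way ANOVA with Dunnett's test vs vehicle.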

OVCAR-5 [23] = assay: Cytotoxicity against human OVCAR-5 cells assessed as reduction in colony formation at 10 nM incubated for 8 hrs measured after 15 days by crystal violet staining based analysis; assay type: functional, cell-based; details: time 368.0 hrs
In short: (§8)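 Seeded at 200 cells per dish, attached overnight, exposed 8 h to 10 nM (DMSO vehicle 0.1%), then grown 15 days in untreated growth medium. Colonies fixed with 4% paraformaldehyde, stained with 0.05% crystal violet, counted and normalised to vehicle. Mean ± SEM, three biological replicates, one-way ANOVA with Dunnett's test.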

OVCAR-8 [24] = assay: Cytotoxicity against human OVCAR-8 cells assessed as reduction in colony formation at 10 nM incubated for 8 hrs measured after 15 days by crystal violet staining based analysis; assay type: functional, cell-based; details: time 368.0 hrs; in short: as §8
OVCAR-5 [25] = assay: Induction of apoptosis in human OVCAR-5 cells at 25 nM incubated for 48 hrs by Annexin V-FITC/propidium iodide staining based analysis; assay type: functional, cell-based; in short: as §3
OVCAR-3 [26] = assay: Cytotoxicity against human OVCAR-3 cells assessed as inhibition of cell growth for 72 hrs by CellTiter-Blue cell viability assay; assay type: functional, cell-based; details: OVCAR-3, 72 h; in short: as §1
HeLa [27] = assay: Induction of autophagy in human HeLa cells harboring eGFP-LC3 assessed as increase in LC3 puncta accumulation at 250 nM incubated for 4 hrs by Hoechst 33342 and DAPI staining based analysis; assay type: functional, cell-based
In short: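 HeLa stably expressing eGFP-LC3, 384-well plates, treated 4 h with serial dilutions starting at 250 nM, fixed in 4% formaldehyde, nuclei counterstained, imaged at 10× (FITC); LC3 puncta quantified by image analysis, normalised to DMSO, dose–response fitted.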

OVCAR-8 [28] = assay: Inhibition of cell migration in human OVCAR-8 cells assessed as decrease in wound closure at 10 to 25 nM incubated for 48 hrs by wound healing assay; assay type: functional, cell-based; details: dose 10-25 nM; in short: as §4
OVCAR-3 [29] = assay: Cytotoxicity against human OVCAR-3 cells assessed as reduction in colony formation at 10 nM incubated for 8 hrs measured after 15 days by crystal violet staining based analysis; assay type: functional, cell-based; details: time 368.0 hrs; in short: as §8
OVCAR-8 [30] = assay: Induction of apoptosis in human OVCAR-8 cells assessed as increase in caspase-3/7 activity at 50 nM incubated for 48 hrs by fluorescent reporter assay
OVCAR-8 [31] = assay: Induction of apoptosis in human OVCAR-8 cells assessed as decrease in caspase-3/7 activity at 50 nM incubated for 48 hrs in presence of by ZVAD-FMK fluorescent reporter assay
OVCAR-3 [32] = assay: Induction of autophagy in human OVCAR-3 cells assessed as reduction in cell viability at 25 nM incubated for 72 hrs in presence of bafilomycin by CellTiter-Blue Cell Viability assay; assay type: functional, cell-based; in short: as §6
OVCAR-5 [33] = assay: Induction of autophagy in human OVCAR-5 cells assessed as reduction in cell viability at 25 nM incubated for 72 hrs in presence of bafilomycin by CellTiter-Blue Cell Viability assay; assay type: functional, cell-based; in short: as §6
OVCAR-3 (Homo sapiens) [34] = assay: Anti-ferroptotic activity against human OVCAR-3 cells assessed as decrease in lipid peroxidation at 50 nM incubated for 24 hrs in presence of ferrostatin-1 by C11-BODIPY staining based flow cytometric analysis
OVCAR-3 [35] = assay: Antitumor activity against human OVCAR-3 cells xenografted in immunodeficient NCr nu/nu mouse assessed as reduction in cell survival at 0.5 mg/kg, ip administrated once per day for 4 days measured on day 7 by MTT assay; assay type: functional, organism-based; details: time 7.0 day; in short: as §7
OVCAR-5 [36] = assay: Induction of apoptosis in human OVCAR-5 cells assessed as increase in caspase-3/7 activity at 50 nM incubated for 48 hrs by fluorescent reporter assay

CO/C1=C\C(C)=C\[C@@H](C)[C@@H](O)[C@@H](C)C/C(C)=C/C=C/[C@H](OC)[C@@H]([C@@H](C)[C@@H](O)[C@H](C)[C@@]2(O)C[C@@H](O)[C@H](C)[C@@H](C(C)C)O2)OC1=O
active: Activity (OVCAR-8 [1])

CC(C)Oc1ccc(C(=O)Cn2ccnc2)cc1-n1c(CN2CCN(C(=O)COc3ccc(Cl)cc3)CC2)nc2ccccc2c1=O
inactive: Activity (OVCAR-3 [2])

Cc1cc(=O)c(O)cc2c1C[C@H]1CC(C)(C)/C=C/C[C@]3(C)Oc4cc(O)c(=O)cc(C)c4C[C@H]3C[C@H](O)[C@@]1(C)O2
170 nM: IC50 at 72 h [18]
active: Activity (OVCAR-5 [3]) | Activity (OVCAR-3 [5]) | Activity (OVCAR-3 [6]) | Activity (OVCAR-3 [7]) | Activity (OVCAR-3 [9]) | inhibition (OVCAR-5 [10]) | Activity (OVCAR-3 [11]) | Activity (OVCAR-3 [12]) | Activity (HeLa [13]) | Activity (OVCAR-3 (Homo sapiens) [14]) | Activity (OVCAR-8 [16]) | Activity (OVCAR-8 [17]) | Activity (OVCAR-3 [20]) | Activity (OVCAR-3 [21]) | Activity (OVCAR-5 [23]) | Activity (OVCAR-8 [24]) | Activity (HeLa [27]) | inhibition (OVCAR-8 [28]) | Activity (OVCAR-3 [29]) | Activity (OVCAR-8 [30]) | Activity (OVCAR-8 [31]) | Activity (OVCAR-3 (Homo sapiens) [34]) | Activity (OVCAR-3 [35]) | Activity (OVCAR-5 [36])
11 nM: IC50 (OVCAR-5 [8])
inactive: Activity (OVCAR-8 [19]) | Activity (OVCAR-8 [22]) | Activity (OVCAR-5 [25]) | Activity (OVCAR-3 [32]) | Activity (OVCAR-5 [33])
> 12%: Activity [15]
12 nM: IC50 (OVCAR-8 [1]; OVCAR-8, 72 h)
9.7 nM: IC50 (OVCAR-3 [26])
<= 12%: Activity [4]
